Data taken from ChEMBL document CHEMBL4041550, “Structure-Activity Relationship Study of QL47: A Broad-Spectrum Antiviral Agent” (ACS Med Chem Lett, 2017).
The source made the active and inactive calls. The rule behind the calls is not given here.

What was measured:
dengue virus type 2 [1] = assay: Antiviral activity against Dengue virus serotype 2 strain New Guinea C infected in HuH7 cells assessed as reduction in log-fold change by measuring focus forming unit at 10 uM measured at 24 hrs post infection by focus forming assay relative to control; assay type: functional, Thailand/NGS-C/1944
Method in brief: (§1)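 DENV2-infected Huh7 cells treated with compound at 2 or 10 μM. Infectious virus secreted into culture supernatants at 24 h post-infection/treatment was titred by focus-forming assay. Result expressed as log-fold change relative to DMSO treatment.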

dengue virus type 2 [2] = assay: Antiviral activity against Dengue virus serotype 2 replicon harboring GVD mutant infected in HuH7 cells assessed as reduction in viral RNA translation at 2 uM measured at 6 hrs post infection by luciferase reporter gene assay relative to control; assay type: functional; set-up: scale not given: the % may be the effect or the level left
Method in brief: (§2)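 Huh7 cells transfected with in vitro-transcribed nonreplicative DENV2(GVD) reporter replicon RNA, then treated immediately with compound at 2 or 10 μM. Intracellular firefly luciferase activity read 6 h post-transfection as a measure of RNA translation and expressed relative to DMSO-treated samples. Mean ± SD of experimental duplicates, n = 3 repeats.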

[3] = Cytotoxicity against human HuH7 cells measured after 24 hrs by CellTiter-Glo luminescent cell viability assay; assay type: cell-based, Huh-7
Method in brief: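 DENV2-infected Huh7 cells treated across a concentration range; cell viability read 24 h later. CC50 (50% cytotoxicity) derived by non-linear regression; mean ± SD of experimental duplicates, n ≥ 2 repeats.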

dengue virus type 2 [4] = assay: Antiviral activity against Dengue virus serotype 2 strain New Guinea C infected in HuH7 cells assessed as reduction in log-fold change by measuring focus forming unit at 2 uM measured at 24 hrs post infection by focus forming assay relative to control; assay type: functional, Thailand/NGS-C/1944; method in brief: as §1
[5] = Half life in mouse hepatic microsomes at 1 uM in presence of NADPH by LC-MS/MS method; assay type: ADME, Microsome; details: liver microsomes
Method in brief: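 Compound incubated with mouse liver microsomes; half-life (T1/2, min) of the compound reported as a measure of metabolic stability.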

dengue virus type 2 [6] = assay: Antiviral activity against Dengue virus serotype 2 replicon harboring GVD mutant infected in HuH7 cells assessed as reduction in viral RNA translation at 10 uM measured at 6 hrs post infection by luciferase reporter gene assay relative to control; assay type: functional; set-up: scale not given: the % may be the effect or the level left; method in brief: as §2
dengue virus type 2 [7] = assay: Antiviral activity against Dengue virus serotype 2 strain New Guinea C infected in HuH7 cells at […] to 10 uM measured at 24 hrs post infection by focus forming assay; assay type: functional, cell-based; details: Thailand/NGS-C/1944
Method in brief: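 Huh7 cells infected with DENV2, then treated with compound; screened at 2 and 10 μM. Infectious virus secreted into supernatant at 24 h post-infection/treatment titrated by focus-forming assay; expressed as log-fold change relative to DMSO. IC90 (1-log10 drop in infectious progeny) from concentration range by non-linear regression; mean ± SD of experimental duplicates, n ≥ 2 repeats.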

| Compound | Activity (dengue virus type 2 [1]) [log10FFU/ml] | Activity (dengue virus type 2 [2]) [%] | CC50 at 24 h [3] [µM] | Activity (dengue virus type 2 [4]) [log10FFU/ml] | half-life at 1 µM [5] [min] | Activity (dengue virus type 2 [6]) [%] | Activity (dengue virus type 2 [7]) |
| --- | --- | --- | --- | --- | --- | --- | --- |
| C=CC(=O)Nc1cc(-n2c(=O)ccc3ccc4ccc(-c5ccc6ccncc6c5)cc4c32)ccc1C | 4 | 82 | 75 | 1.9 | 9 | 94 |  |
| C=CC(=O)N1CCc2ccc(-n3c(=O)ccc4cnc5ccc(-c6ccc(S(=O)(=O)NC(C)(C)C)cc6)cc5c43)cc21 | 1.9 | 81 | 13 | 0 | 2.3 | 100 |  |
| C=CC(=O)N1CCC[C@@H](n2nc(-c3ccc(Oc4ccccc4)cc3)c3c(N)ncnc32)C1 |  |  |  |  |  |  | inactive |
| C=CC(=O)Nc1cc(-n2c(=O)ccc3cnc4ccc(-c5cnn(C)c5)cc4c32)ccc1F | 4 | 97 | 105 | 4 | 4.5 | 99 |  |
| C=CC(=O)Nc1cc(-n2c(=O)ccc3ccc4ccc(-c5cn[nH]c5)cc4c32)ccc1C | 4 | 39 | 29 | 2 | 4 | 79 |  |
| C=CC(=O)Nc1cc(-n2c(=O)ccc3cnc4ccc(-c5ccc(NS(C)(=O)=O)cc5)cc4c32)ccc1C |  |  |  |  |  |  | inactive |
| C=CC(=O)Nc1cc(-n2c3c(ccc2=O)CCc2ccc(-c4cnn(C)c4)cc2-3)ccc1C | 1 | 49 | > 160 | 0.5 |  | 60 |  |
| Cc1ccc(-n2c(=O)ccc3ccc4ccc(-c5ccc6ccncc6c5)cc4c32)cc1NC(=O)/C=C/CN(C)C | 4 | 17 | 21 | 3.3 | 6.3 | 66 |  |
| C=CC(=O)Nc1cc(-n2c(=O)ccc3cnc4ccc(-c5cnc6ccccc6c5)cc4c32)ccc1C | 4 | 82 | > 160 | 2.7 | 1.3 | 95 |  |
| Cc1c(NC(=O)c2ccc(C(C)(C)C)cc2)cccc1-c1cn(C)c(=O)c(Nc2ccc(C(=O)N3CCOCC3)cc2)n1 |  |  |  |  |  |  | inactive |
| C=CC(=O)N1CCc2ccc(N3C(=O)NCc4cnc5ccc(-c6cnn(C)c6)cc5c43)cc21 | 0.8 | 49 | 68 | 0.1 | 2 | 53 |  |
| C=CC(=O)N1CCc2ccc(-n3c(=O)n(C)c4cnc5ccc(-c6cnn(C)c6)cc5c43)cc21 | 4 | 94 | 79 | 2.5 | 2 | 99 |  |
| C=CC(=O)Nc1cc(-n2c(=O)ccc3ccc4ccc(-c5cnn(C)c5)cc4c32)ccc1C | 4 | 76 | > 160 | 4 | 4 | 95 |  |
| C=CC(=O)Nc1cc(-n2c(=O)ccc3cnc4ccc(Nc5cnn(C)c5)cc4c32)ccc1C | 0.4 | 23 | 107 | 0 | 7.9 | 24 |  |
| C=CC(=O)Nc1cc(-n2c(=O)ccc3cnc4ccc(N5CCN(c6ccccc6)CC5)cc4c32)ccc1C | 0 | 0 | 44 | 0.1 | 5 | 2 |  |
| C=CC(=O)Nc1cc(-n2c(=O)ccc3cnc4ccc(N5CCOCC5)cc4c32)ccc1C | 1.2 | 0 | 103 | 0.1 | 9 | 23 |  |
| C=CC(=O)Nc1cc(-n2c(=O)ccc3cnc4ccc(-c5ccc6c(c5)OCO6)cc4c32)ccc1C | 4 | 32 | 46 | 2.8 | 2.7 | 94 |  |
| C=CC(=O)N1CCc2ccc(-n3c(=O)n(C)c4cnc5ccc(-c6ccc7ccncc7c6)cc5c43)cc21 | 4 | 77 | 126 | 2 | 2 | 98 |  |
| C=CC(=O)Nc1cc(-n2c(=O)ccc3cnc4ccc(-c5cnn(C)c5)cc4c32)ccc1C | 4 | 40 | > 160 | 1 | 4.1 | 34 |  |
| C=CC(=O)Nc1cc(-n2c(=O)ccc3cnc4ccc(-c5cnn(C)c5)cc4c32)ccc1C(=O)O | 0 | 3 | > 160 | 0 |  | 19 |  |
| C=CC(=O)Nc1cc(-n2c(=O)ccc3cnc4ccc(-c5cnn(C)c5)cc4c32)ccc1OCCNC(C)=O | 4 | 39 | 99 | 1.1 |  | 90 |  |
| C=CC(=O)Nc1cc(-n2c(=O)ccc3cnc4ccc(-c5ccc(N)nc5)cc4c32)ccc1C | 4 | 44 | 75 | 0.8 | 6.4 | 75 |  |
| C=CC(=O)Nc1cc(-n2c3c(ccc2=O)CCc2ccc(-c4ccc5ccncc5c4)cc2-3)ccc1C | 0.1 | 77 | > 160 | 0.5 |  | 88 |  |
| C=CC(=O)Nc1cc(-n2c(=O)ccc3cnc4ccc(-c5cnn(C)c5)cc4c32)ccc1C(=O)N(C)C | 4 | 4 | 83 | 2 |  | 93 |  |
| C=CC(=O)Nc1cc(-n2c(=O)ccc3cnc4ccc(-c5cn[nH]c5)cc4c32)ccc1C | 4 | 29 | 77 | 0.8 | 6.5 | 76 |  |
